Experiments:
[1] = system: HCT116 (colon carcinoma) cells; assay: Trypan blue exclusion cell growth inhibition, HCT116; assay type: cell-based, human
Summary of the method: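 HCT116 cells were grown in RPMI 1640 + 10% FBS at 37 °C, humidified 5% CO2, and seeded at 1 × 10⁴ cells/well with test compound. After 48 h, cells were mixed 1:1 with 0.4% trypan blue and counted on a haemocytometer, in triplicate. Points are means of four samples over three experiments. IC50/IC75/IC90 came from sigmoidal fits. Selectivity = IC50 in […] ÷ IC50 in cancer cells.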

plasmid (pBR322) DNA = assay: Electrophoresis mobility shift assay with plasmid DNA; assay type: binding; details: metal/DNAbp ratios 0.25-2.0; 37 °C, 20 h
Summary of the method: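 pBR322 plasmid DNA (20 µg/mL) in 5 mM Tris/HCl, 50 mM NaClO4, pH 7.39, was incubated with test compound at metal complex:DNA bp ratios of […], 37 °C, 20 h, in the dark. Free DNA and cisplatin-treated DNA served as controls. Samples ran on 1% agarose in TAE, 80 V for 1.5 h, then were GelRed-stained 30 min.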

cytochrome c = cytochrome c (Equus caballus, UniProt P00004); assay: ESI-MS metallodrug-protein interaction, cytochrome c; assay type: binding; details: 3:1 metal/protein, 24 h RT, 20 mM ammonium acetate pH 6.8
cytochrome c, sequence (P00004 whole entry, the tested form may be a part): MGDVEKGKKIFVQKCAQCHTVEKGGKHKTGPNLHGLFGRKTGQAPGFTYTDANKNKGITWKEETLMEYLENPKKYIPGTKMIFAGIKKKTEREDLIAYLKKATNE
Summary of the method: (§1)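 Each protein (100 µM) in 20 mM ammonium acetate, pH 6.8, was mixed with test compound at a 3:1 metal/protein ratio and held 24 h at RT. Samples were diluted 20-fold with water and infused directly at 5 µl/min into an ESI Orbitrap (spray 3.1 kV, capillary 45 V, 220 °C, resolution 100,000 at m/z 400). Monoisotopic and average masses were obtained by deconvolution.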

RNase A = biological target: T1, RNase A (Bos taurus, UniProt P61823); assay: ESI-MS metallodrug-protein interaction, RNase; assay type: binding; details: 3:1 metal/protein, 24 h RT, 20 mM ammonium acetate pH 6.8
T1 sequence (P61823 27-150): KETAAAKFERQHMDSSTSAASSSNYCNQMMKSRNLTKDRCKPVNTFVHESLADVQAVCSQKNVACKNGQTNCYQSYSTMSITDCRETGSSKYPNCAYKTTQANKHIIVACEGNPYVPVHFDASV
Summary of the method: as §1

Q: What does the source list for `Cc1ccc(C(C)C)cc1.Cc1ccc(C(C)C)cc1.[Cl][Ru][Cl].[Cl][Ru][Cl]` [a (Ru), [Ru(p-cymene)Cl(µ-Cl)]2]?
A: IC75 HCT116 ([1]; 48 h incubation, compounds dissolved in DMSO (1%), Trypan blue): 313.3 ± 7.1 µM; Calculated tumour selectivity (IC50 L929/IC50 HCT116) ([1]; IC50 normal cells divided by IC50 cancer cells): 3.3; Effect on mobility of supercoiled form (Form I) of plasmid DNA (plasmid (pBR322) DNA): did not affect the mobility; Interaction with cytochrome c (ESI-MS adducts) (cytochrome c): protein binding of a Ru(p-cymene) fragment; Interaction with RNase (ESI-MS adducts) (RNase A): protein binding of a Ru(p-cymene) fragment

Reference: publication PMC4464950 (Dalton transactions (Cambridge, England : 2003), 2015)
